Measured values published in ChEMBL document CHEMBL1671709, “Small-molecule screening using a whole-cell viral replication reporter gene assay identifies 2-{[2-(benzoylamino)benzoyl]amino}-benzoic acid as a novel antiadenoviral compound” (Antimicrob Agents Chemother, 2010).
The source made the active and inactive calls. The rule behind the calls is not given here.

How the values were obtained:
[1] = Cytotoxicity against human K562 cells assessed as viable cells after 24 hrs by MTT assay; format: cell-based; conditions: read-out: Activity
Method in brief: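 K562 cells (50,000/well) in phenol-red-free RPMI with 5% FBS, compound at 50 µM final (serial 25–0.78 µM in triplicate for dose-response), 24 h at 37 °C, 5% CO2, after the GFP fluorescence read. MTT added for 2 h, formazan dissolved in acidic isopropanol/Triton X-100, absorbance at 570 nm.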

[2] = system: K562; experiment: Cytotoxicity against human K562 cells assessed as dead cells at 15 uM after 24 hrs using PI by FACS analysis; format: cell-based; conditions: k562, 24 h
Method in brief: (§1)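 A549 cells (2×10^5) seeded the day before in DMEM with 1% FBS; K562 cells (200,000) in RPMI 1640 with 5% FBS added just before compound. Compound at 5 and 15 µM, DMSO <1%, 24 h at 37 °C, 5% CO2. Cells washed, resuspended in PBS with 1 µg propidium iodide; dead cells counted by flow cytometry. Two independent duplicate experiments.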

[3] = system: A549; experiment: Cytotoxicity against human A549 cells assessed as dead cells at 15 uM after 24 hrs using PI by FACS analysis; format: cell-based; conditions: a549, 24 h; method in brief: as §1
[4] = Antiviral activity against Human adenovirus type 4 RI-67 infected in A549 cells assessed as inhibition of DNA replication by QPCR assay; format: functional, cell-based, Human adenovirus 4; conditions: Human mastadenovirus E, RI-67, A549
Method in brief: (§2)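 A549 cells (about 10^5/well) were seeded the day before. Compound (0.5–15 µM, DMSO <1%) and 1 pg virions/cell were added together in DMEM with 1% FBS and held 24 h at 37°C. DNA was then extracted and viral genomes counted by TaqMan QPCR (AdDF probe, Ad5 or Ad11 DNA standards 5–5×10^5 copies), normalized to RNase P. EC50 is the 50% replication inhibition point, from at least two independent duplicate experiments.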

[5] = system: Human adenovirus 5; experiment: Antiviral activity against Human adenovirus type 5 F2853-5b infected in human A549 cells assessed as inhibition of hexon protein expression after 24 hrs using propidium iodide by FACS analysis; format: functional, organism-based; conditions: in the assay text read “using anti-hexon monoclonal antibody” for “using propidium iodide”
Method in brief: (§3)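 A549 cells (~2×10^5) seeded the day before. Compound (5 and 15 µM) added together with virus, 1 pg Ad5 or 0.5 pg Ad11p virions per cell, in DMEM with 1% FBS, DMSO <1%. After 24 h at 37 °C cells fixed in 2% paraformaldehyde and permeabilized with saponin. Stained with anti-hexon mouse monoclonal then Alexa Fluor 488 anti-mouse; read by flow cytometry. Two independent duplicate experiments.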

[6] = system: Human adenovirus 5; experiment: Antiviral activity against Human adenovirus type 5 F2853-5b infected in A549 cells assessed as inhibition of DNA replication by QPCR assay; format: functional, organism-based; conditions: Human mastadenovirus C; method in brief: as §2
[7] = system: Human adenovirus 5; experiment: Inhibition of [35S]-labeled Human adenovirus type 5 F2853-5b binding to human A549 cells at 15 uM; format: functional, organism-based
Method in brief: (§4)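 A549 cells detached with 0.05% EDTA, allowed to recover 1 h, then suspended in PBS with 1% FBS and 0.01% NaN3 (200,000/well) on ice. Compound at 5 and 15 µM final, DMSO <1%, plus 5 pg 35S-labeled Ad5 or Ad11p virions per cell, rocked 1 h on ice. Cells washed three times; bound radioactivity counted by liquid scintillation. Three independent duplicate experiments.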

[8] = Selectivity index, ratio of CC50 for human A549 cells to EC50 for Human adenovirus type 11p; format: toxicity, cell-based; conditions: read-out: Selectivity Index
Method in brief: (§5)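 About 50,000 A549 cells seeded the day before; compound titrated in DMEM with 1% FBS for 24 h. XTT then added and incubated 2 h at 37 °C, with absorbance read at 450 nm. CC50 is the concentration leaving 50% of cells viable. Selectivity index is CC50 divided by the QPCR EC50 for each virus. Three independent duplicate experiments.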

[9] = Antiviral activity against Human adenovirus type 41 Tak infected in A549 cells assessed as inhibition of DNA replication by QPCR assay; format: functional, cell-based, Human adenovirus 41; conditions: Human mastadenovirus F; method in brief: as §2
[10] = Cytotoxicity against human Fibroblast cells assessed as dead cells at 15 uM after 24 hrs using PI by FACS analysis; format: cell-based
[11] = system: Human adenovirus 5; experiment: Antiviral activity against Human adenovirus type 5 infected in human A549 cells assessed as inhibition of viral replication by QPCR after 24 hrs; format: functional, organism-based; conditions: Human mastadenovirus C, A549, 24 h
Method in brief: (§6)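 A549 cells (~10^5/well) seeded the day before; compound (0.5–15 µM) and 1 pg Ad virions per cell added together in DMEM with 1% FBS, final DMSO <1%. After 24 h at 37 °C, 5% CO2, cells harvested and DNA extracted. Viral genomes quantified by real-time PCR against Ad5 DNA standard curves, normalized to cellular RNase P. EC50 taken as 50% inhibition of replication; three independent duplicate experiments.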

[12] = Antiviral activity against Human adenovirus type 11p in human K562 cells harboring green fluorescent protein-expressing RCAd11pGFP vector assessed as inhibition of RCAd11pGFP genome expression at 50 uM relative to untreated control; format: functional, Human adenovirus 11p; conditions: Human mastadenovirus B
Method in brief: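 Single-point screen done once in K562 cells (50,000/well) in phenol-red-free RPMI with 5% FBS, with RCAd11pGFP at 1 pg/cell. Compound was at 50 µM final, from a 5 mM DMSO stock. Each plate held six DMSO-only uninfected wells and six infected DMSO wells. After 24 h at 37°C in 5% CO2, GFP fluorescence was read at 485 nm, then MTT viability.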

[13] = Antiviral activity against Human adenovirus type 11p slobitski infected in A549 cells assessed as inhibition of DNA replication by QPCR assay; format: functional, cell-based, Human adenovirus 11p; conditions: Human mastadenovirus B; method in brief: as §2
[14] = system: A549; experiment: Antiviral activity against Human adenovirus type 11p slobitski infected in human A549 cells assessed as inhibition of hexon protein expression after 24 hrs using propidium iodide by FACS analysis; format: functional, cell-based; conditions: Human adenovirus 11p, in the assay text read “using anti-hexon monoclonal antibody” for “using propidium iodide”; method in brief: as §3
[15] = Antiviral activity against Human adenovirus type 11p in human K562 cells harboring green fluorescent protein-expressing RCAd11pGFP vector assessed as inhibition of RCAd11pGFP genome expression; format: functional, cell-based, Human adenovirus 11p; conditions: Human mastadenovirus B
Method in brief: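 K562 cells (50,000/well) in phenol-red-free RPMI with 5% FBS, infected with RCAd11pGFP at 1 pg/cell. The 5 mM DMSO stock was diluted 1:1 serially from 25 to 0.78 µM, with final DMSO <1%, run in triplicate.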

[16] = system: Human adenovirus 5; experiment: Antiviral activity against Human adenovirus type 5 infected in human A549 cells assessed as inhibition of viral replication by QPCR at 5 uM after 24 hrs; format: functional, organism-based; method in brief: as §6
[17] = Cytotoxicity against human A549 cells by XTT assay; format: cell-based; method in brief: as §5
[18] = Selectivity index, ratio of CC50 for human A549 cells to EC50 for Human adenovirus type 5; format: toxicity, cell-based; conditions: read-out: Selectivity Index; method in brief: as §5
[19] = system: A549; experiment: Antiviral activity against Human adenovirus type 11p in human A549 cells harboring green fluorescent protein-expressing RCAd11pGFP vector assessed as inhibition of RCAd11pGFP genome expression; format: functional, cell-based; conditions: Human adenovirus 11p
[20] = system: Human adenovirus 5; experiment: Antiviral activity against Human adenovirus type 5 infected in human A549 cells assessed as inhibition of viral replication by QPCR at 15 uM after 24 hrs; format: functional, organism-based; method in brief: as §6
[21] = Antiviral activity against Human adenovirus type 31 1315/63 infected in A549 cells assessed as inhibition of DNA replication by QPCR assay; format: functional, cell-based, Human adenovirus 31; conditions: Human mastadenovirus A, 1315/63, A549; method in brief: as §2
[22] = Antiviral activity against Human adenovirus type 11p infected in human A549 cells assessed as inhibition of viral replication by QPCR after 24 hrs; format: functional, cell-based, Human adenovirus 11p; conditions: Human mastadenovirus B, A549, 24 h; method in brief: as §6
[23] = system: Human adenovirus D37; experiment: Antiviral activity against Human adenovirus type 37 1477 infected in A549 cells assessed as inhibition of DNA replication by QPCR assay; format: functional, organism-based; conditions: Human mastadenovirus D, 1477, A549; method in brief: as §2
[24] = system: A549; experiment: Inhibition of [35S]-labeled Human adenovirus type 11p slobitski binding to human A549 cells at 15 uM; format: functional, cell-based; conditions: Human adenovirus 11p; method in brief: as §4

SMILES: O=C(Nc1ccccc1C(=O)Nc1ccccc1C(=O)O)c1ccccc1
- viability at 24 h [1]: 100%
- Activity [2]: < 2%
- Activity [3]: < 2%
- EC50 [4]: 3.6 µM
- inhibition [5]: Dose-dependent effect
- EC50 [6]: 3.7 µM
- inhibition [7]: inactive
- selectivity ratio [8]: 68
- EC50 [9]: 2.4 µM
- Activity [10]: < 2%
- EC50 [11]: 3.7 µM
- inhibition at 50 µM [12]: 100%
- EC50 [13]: 2.9 µM
- inhibition [14]: Dose-dependent effect
- EC50 [15]: 28.6 µM
- inhibition [16]: Active
- CC50 [17]: 199 µM
- selectivity ratio [18]: 54
- inhibition [19]: Active
- inhibition [20]: Active
- EC50 [21]: 3.9 µM
- EC50 [22]: 2.9 µM
- EC50 [23]: 4.7 µM
- inhibition [24]: inactive

SMILES: Nc1ccn(C[C@@H](CO)OCP(=O)(O)O)c(=O)n1 [CIDOFOVIR]
- EC50 [6]: 19.9 µM
- EC50 [13]: 16.5 µM

SMILES: O=C(Nc1ccccc1C(=O)Nc1ccccc1C(=O)Nc1ccccc1C(=O)O)c1ccccc1
- inhibition [16]: inactive
- inhibition [20]: inactive

SMILES: O=C(Nc1ccccc1C(=O)O)c1ccccc1
- inhibition [16]: inactive
- inhibition [20]: inactive
